A short description of data set [1]: Drug metabolism in human liver microsomes assessed as increase in 1-(4-(((2S,4R)-2-(2,4-dichlorophenyl)-2-methyl-1,3-dioxolan-4-yl)methoxy)phenyl)piperazine formation at 1 uM in presence of NADPH by LC-MS/MS analysis. The data set is classed as ADME, Microsome. In general terms: Liver microsomes are vesicles of endoplasmic reticulum, rich in cytochrome P450 enzymes.

Data set [2] is described as follows: Drug metabolism in human liver microsomes assessed as increase in oxidized metabolite formation at 1 uM in presence of NADPH by LC-MS/MS analysis. It is filed as ADME, Microsome.
Data set [3] can be described thus: Microsomal stability in human liver microsomes assessed as intrinsic clearance at 1 uM in presence of NADPH/phosphate buffer by LC-MS/MS analysis. The data set is classed as ADME, Microsome. Particulars: read-out: CLH.
Data set [4] is described as follows: Microsomal stability in human liver microsomes assessed as half-life at 1 uM in presence of NADPH/phosphate buffer by LC-MS/MS analysis. The data set is classed as ADME, Microsome.
The nature of data set [5]: Inhibition of Hedgehog signaling pathway in mouse ASZ001 cells assessed as decrease in Gli1 mRNA expression after 48 hrs by qRT-PCR analysis. It is filed as cell-based. Particulars: ASZ001, 48 h. The procedure, abridged:
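Hh-dependent murine basal cell carcinoma line ASZ001; read-out is Gli1 mRNA expression. IC50 given as mean ± SEM of at least two separate experiments, each run in triplicate.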

Data set [6] in a line: Solubility in PBS at pH 7.4 under shaking condition by HPLC analysis. The data set is classed as physicochemical.
The nature of data set [7]: Solubility in PBS at pH 4 under shaking condition by HPLC analysis. The data set is classed as physicochemical.
Another data set concerns MEF. Description: Inhibition of Hedgehog signaling pathway in Sufu-deficient mouse MEF cells assessed as decrease in Gli1 mRNA expression by q-PCR analysis relative to control. It is filed as cell-based.
The species named for data set [8] is Mus musculus. Briefly: Inhibition of Hedgehog signaling pathway in mouse C3H10T1/2 cells assessed as reduction in recombinant mouse sonic hedgehog/oxysterol-induced Gli1 mRNA expression by q-PCR analysis. The data set is classed as cell-based.
A short description of data set [9]: Growth inhibition of human HC04 cells assessed as decrease in cell viability after 72 hrs by CellTiter96 AQueous non radioactive cell proliferation assay. An outline of the steps:
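HC-04 is a human hepatocyte-derived line rich in drug-metabolizing enzymes. Anti-proliferative activity is reported as GI50.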

The nature of data set [10]: Aqueous solubility of the compound. Particulars: buffer. The data set is classed as physicochemical.
Data set [11] is filed under the species Mus musculus. Description: Potency index, ratio of ITZ IC50 to test compound IC50 for inhibition of Hedgehog signaling pathway in mouse ASZ001 cells assessed as decrease in Gli1 mRNA expression after 48 hrs by qRT-PCR analysis. The data set is classed as cell-based.
Data set [12] in a line: Drug level in human liver microsomes treated with 1-(4-(4-(((2S,4R)-2-(2,4-dichlorophenyl)-2-methyl-1,3-dioxolan-4-yl)methoxy)phenyl)piperazin-1-yl)-2-(3-hydroxyphenyl)ethanone assessed as increase in 1-(4-(((2S,4R)-2-(2,4-dichlorophenyl)-2-methyl-1,3-dioxolan-4-yl)methoxy)phenyl)piperazine formation at 1 uM in presence of NADPH by LC-MS/MS analysis. It is filed as ADME, Microsome.

A short description of data set [13]: Drug level in human liver microsomes treated with 1-(4-(4-(((2S,4R)-2-(2,4-dichlorophenyl)-2-methyl-1,3-dioxolan-4-yl)methoxy)phenyl)piperazin-1-yl)-3-(3-hydroxyphenyl)propan-1-one formation at 1 uM in presence of NADPH by LC-MS/MS analysis. It is filed as ADME, Microsome.

Structures are written as SMILES. Values after ≈ are worked out from the molar mass of the structure shown. Active and inactive are the calls of the source.

In the case of `C[C@]1(c2ccc(Cl)cc2Cl)OC[C@@H](COc2ccc(N3CCN(C(=O)Cc4cccc(O)c4)CC3)cc2)O1`, the Drug metabolism entry in [1] and in [2] was “Metabolite_Detected” throughout. In addition, the microsomal CLint at 1 µM in data set [3] is 33.9 µL/min/mg. Besides, in data set [4], the half-life (as a rule, the time needed for the level to fall by half in the phase considered) at 1 µM came to 20.4 min. For the same molecule, the IC50 (in general, the concentration that gives 50% inhibition) in data set [5] was 380 nM.
`C[C@]1(c2ccc(Cl)cc2Cl)OC[C@@H](COc2ccc(N3CCN(C(=O)c4cccc(O)c4)CC3)cc2)O1`: the microsomal CLint at 1 µM in data set [3] worked out at 43 µL/min/mg. Also, in data set [4], the half-life at 1 µM was 15.9 min. Further, in data set [5], the IC50 amounted to 260 nM.
As for `C[C@]1(c2ccc(Cl)cc2Cl)OC[C@@H](COc2ccc(N3CCN(C(=O)c4ccc(N)cc4)CC3)cc2)O1`, the IC50 in [5] was 280 nM.
As for `C[C@]1(c2ccc(Cl)cc2Cl)OC[C@@H](COc2ccc(N3CCN(C(=O)CCc4ccc(O)c(O)c4)CC3)cc2)O1`, in data set [3], the microsomal CLint at 1 µM is 105 µL/min/mg. In [6], the concentration in solution (solubility) came to 0.84 µM (≈ 0.494 µg/mL). Further, the half-life at 1 µM in data set [4] amounted to 6.6 min. The half-inhibitory concentration (IC50) in data set [5] turned out to be 89 nM.
For `C[C@]1(c2ccc(Cl)cc2Cl)OC[C@@H](COc2ccc(N3CCN(C(=O)c4cccnc4)CC3)cc2)O1`, the IC50 in data set [5] worked out at 1300 nM.
In the case of `C[C@]1(c2ccc(Cl)cc2Cl)OC[C@@H](COc2ccc(N3CCN(C(=O)CCc4ccc(O)cc4)CC3)cc2)O1`, the IC50 in data set [5] is 260 nM.
Take `C[C@]1(c2ccc(Cl)cc2Cl)OC[C@@H](COc2ccc(N3CCN(C(=O)CCc4ccccc4)CC3)cc2)O1`: in [5], the IC50 was 230 nM.
Regarding `C[C@]1(c2ccc(Cl)cc2Cl)OC[C@@H](COc2ccc(N3CCN(C(=O)CCCc4ccc(O)cc4)CC3)cc2)O1`, the IC50 in data set [5] stood at 470 nM.
In the case of `C[C@]1(c2ccc(Cl)cc2Cl)OC[C@@H](COc2ccc(N3CCN(C(=O)/C=C/c4cccc(O)c4)CC3)cc2)O1`, in [5], the IC50 is 220 nM.
Take `C[C@]1(c2ccc(Cl)cc2Cl)OC[C@@H](COc2ccc(N3CCN(CCCc4cccc(O)c4)CC3)cc2)O1`: the solubility (as a rule, the concentration that dissolves in the medium under given conditions) in data set [7] turned out to be 0.13 µM (≈ 0.0725 µg/mL); in data set [6], 0.02 µM (≈ 0.0112 µg/mL). Also, the microsomal CLint at 1 µM in data set [3] was determined as 50 µL/min/mg. For the same molecule, the half-life at 1 µM in data set [4] amounted to 14 min. In data set [5], the IC50 amounted to 870 nM.
Taken in the same sequence, the figures for `C[C@]1(c2ccc(Cl)cc2Cl)OC[C@@H](COc2ccc(N3CCN(C(=O)N/N=C/c4ccc(O)cc4)CC3)cc2)O1` were 0.05 µM (≈ 0.0293 µg/mL), 0.02 µM (≈ 0.0117 µg/mL), 60 µL/min/mg, 11.4 min and 960 nM.
Take `C[C@]1(c2ccc(Cl)cc2Cl)OC[C@@H](COc2ccc(N3CCN(C(=O)c4ccc([N+](=O)[O-])cc4)CC3)cc2)O1`: the half-maximal inhibitory concentration (IC50) in [5] was 160 nM.
The same measure, in the same setting: the same measure for `C[C@]1(c2ccc(Cl)cc2Cl)OC[C@@H](COc2ccc(N3CCN(C(=O)c4ccc(O)cc4)CC3)cc2)O1`: 580 nM; for `COc1cccc(CCC(=O)N2CCN(c3ccc(OC[C@@H]4CO[C@](C)(c5ccc(Cl)cc5Cl)O4)cc3)CC2)c1`: 460 nM; for `C[C@]1(c2ccc(Cl)cc2Cl)OC[C@@H](COc2ccc(N3CCN(C(=O)c4ccncc4)CC3)cc2)O1`: 570 nM.
As for `CCC(C)n1ncn(-c2ccc(N3CCN(c4ccc(OCC5COC(Cn6cncn6)(c6ccc(Cl)cc6Cl)O5)cc4)CC3)cc2)c1=O` (stereo unspecified) [ITRACONAZOLE], the inhibition result with MEF is “inactive”. For the same molecule, in the data set filed under Mus musculus [8], the inhibition result was “Active”. Further, the IC50 in data set [5] was 140 nM.
As to `C[C@]1(c2ccc(Cl)cc2Cl)OC[C@@H](COc2ccc(N3CCN(C(=O)c4ccccn4)CC3)cc2)O1`, in [5], the IC50 turned out to be 1420 nM.
For the molecule `C[C@]1(c2ccc(Cl)cc2Cl)OC[C@@H](COc2ccc(N3CCN(C(=O)/C=C/c4ccc(O)cc4)CC3)cc2)O1`, the IC50 in data set [5] amounted to 360 nM.
Regarding `C[C@]1(c2ccc(Cl)cc2Cl)OC[C@@H](COc2ccc(N3CCN(C(=O)CCc4cccc(O)c4)CC3)cc2)O1`, the GI50 (as a rule, the concentration that inhibits growth by half) at 72 h in [9] amounted to 13200 nM. The solubility entry in [10] is “Soluble”; in [6] it was 0.03 µM (≈ 0.0171 µg/mL). Besides, in data set [3], the microsomal CLint at 1 µM turned out to be 218 µL/min/mg. Also, the inhibition entry in the data set listed under Mus musculus [8] is “Active”. For the same molecule, the half-life at 1 µM in data set [4] came to 3.2 min. In addition, the IC50 in data set [5] came out at 81 nM. Further, the Ratio IC50 in the data set listed under Mus musculus [11] worked out at 2.
For `C[C@@]1(c2ccc(Cl)cc2Cl)OC[C@@H](COc2ccc(N3CCN(C(=O)N/N=C/c4cccc(O)c4)CC3)cc2)O1`, the IC50 in data set [5] amounted to 580 nM.
Take `C[C@]1(c2ccc(Cl)cc2Cl)OC[C@@H](COc2ccc(N3CCNCC3)cc2)O1`: in data set [9], the concentration for 50% growth inhibition (GI50) at 72 h is 27300 nM. Further, the inhibition entry in the data set on MEF was “inactive”. Moreover, the Drug uptake result in data set [12] and in data set [13] was “Active” each time. Moreover, the solubility entry in data set [10] is given as “Soluble”. Also, the microsomal CLint at 1 µM in data set [3] worked out at 13.7 µL/min/mg. In addition, the inhibition entry in the data set listed under Mus musculus [8] was “Active”. Also, the half-life at 1 µM in [4] came out at 50.7 min. In addition, the IC50 in [5] stood at 22 nM.
For `C[C@]1(c2ccc(Cl)cc2Cl)OC[C@@H](COc2ccc(N3CCN(C(=O)N/N=C/c4cccc(O)c4)CC3)cc2)O1`, in [5], the half-inhibitory concentration (IC50) was 120 nM.

The values are drawn from ChEMBL document CHEMBL4304813 (ACS Med Chem Lett, 2019).
